ChEMBL document CHEMBL3045693, “Metabolism of diethofencarb (isopropyl 3,4-diethoxyphenylcarbamate) in rats: identification of metabolites in urine” (J Agric Food Chem, 2004)

Tests used:
Details in all cases: in vivo, 24 h
[1] = Drug excretion in Rattus norvegicus CD Sprague-Dawley (rat) urine assessed as 2-acetamino-3-{3-ethoxy-2-hydroxy-5-[(isopropoxycarbonyl) amino]phenylthio}propionic acid at 300 mg/5ml, po daily for 4 consecutive days measured within 1 day after final dose by NMR/MS analysis; format: ADME, organism-based
Summary of the method: (§1)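 Male CD (Sprague-Dawley) rats, 11 weeks old (n=4), housed individually in glass metabolism cages separating urine and feces. [phenyl-14C]-labelled compound given by gastric probe in corn oil at 300 mg/5 mL/kg daily for 4 days. Urine from the day after the last dose: aqueous layer hydrolysed with sulfatase (with β-glucuronidase activity) in 0.2 M acetate pH 5.0, 37 °C, 19 h. Ethyl acetate extraction, then HPLC/TLC purification and NMR/ESI-MS identification.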

[2] = Drug excretion in Rattus norvegicus CD Sprague-Dawley (rat) urine assessed as N-(3-ethoxy-4-hydroxyphenyl)-2-hydroxyacetamide at 300 mg/5ml, po daily for 4 consecutive days measured within 1 day after final dose by NMR/MS analysis; format: ADME, organism-based; summary of the method: as §1
[3] = Drug excretion in Rattus norvegicus CD Sprague-Dawley (rat) urine assessed as 1-hydroxypropan-2-yl 3-ethoxy-4-hydroxycarbanilate at 300 mg/5ml, po daily for 4 consecutive days measured within 1 day after final dose by NMR/MS analysis; format: ADME, organism-based; summary of the method: as §1
[4] = Drug excretion in Rattus norvegicus CD Sprague-Dawley (rat) urine assessed as 2-{2-ethoxy-4-[(isopropoxycarbonyl)amino]- phenoxy}acetic acid at 300 mg/5ml, po daily for 4 consecutive days measured within 1 day after final dose by NMR/MS analysis; format: ADME, organism-based; summary of the method: as §1
[5] = Drug excretion in Rattus norvegicus CDSprague-Dawley (rat) urine assessed as isopropyl 3-ethoxy-4- hydroxy-5-(methylthio) carbanilate at 300 mg/5ml, po daily for 4 consecutive days measured within 1 day after final dose by NMR/MS analysis; format: ADME, organism-based, CD Sprague-Dawley; summary of the method: as §1
[6] = Drug excretion in Rattus norvegicus CD Sprague-Dawley (rat) urine assessed as N-(3-ethoxy-4-hydroxy-5-methylsulfinylphenyl) acetamide at 300 mg/5ml, po daily for 4 consecutive days measured within 1 day after final dose by NMR/MS analysis; format: ADME, organism-based; summary of the method: as §1
[7] = Drug excretion in Rattus norvegicus CD Sprague-Dawley (rat) urine assessed as (4-acetamino-2-ethoxyphenoxy) acetic acid at 300 mg/5ml, po daily for 4 consecutive days measured within 1 day after final dose by NMR/MS analysis; format: ADME, organism-based; summary of the method: as §1
[8] = Drug excretion in Rattus norvegicus CD Sprague-Dawley (rat) urine assessed as 2-acetamino- 3-[5-acetamino-3-ethoxy-2-hydroxyphenylthio]propionic acid at 300 mg/5ml, po daily for 4 consecutive days measured within 1 day after final dose by NMR/MS analysis; format: ADME, organism-based; summary of the method: as §1
[9] = Drug excretion in Rattus norvegicus CD Sprague-Dawley (rat) urine assessed as N-(3-ethoxy-4- hydroxyphenyl)acetamide at 300 mg/5ml, po daily for 4 consecutive days measured within 1 day after final dose by NMR/MS analysis; format: ADME, organism-based; summary of the method: as §1
[10] = Drug excretion in Rattus norvegicus CD Sprague-Dawley (rat) urine assessed as 2-acetamino-3-{4-ethoxy-3-hydroxy-2-[(isopropoxycarbonyl)amino]phenylthio}propionic acid at 300 mg/5ml, po daily for 4 consecutive days measured within 1 day after final dose by NMR/MS analysis; format: ADME, organism-based; summary of the method: as §1
[11] = Drug excretion in Rattus norvegicus CD Sprague-Dawley (rat) urine assessed as 3-(3-ethoxy-4-hydroxyphenyl)-4-hydroxy-5-methyloxazolidin- 2-one at 300 mg/5ml, po daily for 4 consecutive days measured within 1 day after final dose by NMR/MS analysis; format: ADME, organism-based; summary of the method: as §1

Measured: Drug excretion

CCOc1ccc(NC(=O)OC(C)C)cc1OCC [DIETHENOFENCARB]
Active: all assays above
